Shown are actives, neighbours in structure and some others; about 2.3% of the full set was active somewhere.
OXTR agonist: human OXTR agonists, primary screen, fluorescence, CHO-OTR cells, Fluo-8 calcium. Oxytocin receptor (Homo sapiens), P30559. Fluo-8 calcium fluorescence; normalized: DMSO 0%, oxytocin 100%. activation, % at 3 µM. 320,000 compounds, 0.32% hits;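 active means activation above the mean of all tested compounds plus 3 SD, cutoff set per screening run, cut at about 20% in these data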;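 further: peak over basal fluorescence ratio from a 100 s FLIPR kinetic read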
TAAR1 antag: human TAAR1 antagonists, primary screen, Fluo-8 calcium fluorescence, CHO RD-HGA16 cells; Trace amine-associated receptor 1 (Homo sapiens), Q96RJ0; inhibition, % at 3 µM; antagonist; 360,000 compounds, 1.5% hits; AID 624466, 2012;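 active means inhibition above a per-plate cutoff, the mean inhibition of test compounds on that plate plus 3 SD, cut at about 49% in these data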;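 further: 0% = DMSO plus EC80 beta-PEA response and 100% = DMSO alone without agonist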
Target sequence (Q96RJ0 whole entry, looked up): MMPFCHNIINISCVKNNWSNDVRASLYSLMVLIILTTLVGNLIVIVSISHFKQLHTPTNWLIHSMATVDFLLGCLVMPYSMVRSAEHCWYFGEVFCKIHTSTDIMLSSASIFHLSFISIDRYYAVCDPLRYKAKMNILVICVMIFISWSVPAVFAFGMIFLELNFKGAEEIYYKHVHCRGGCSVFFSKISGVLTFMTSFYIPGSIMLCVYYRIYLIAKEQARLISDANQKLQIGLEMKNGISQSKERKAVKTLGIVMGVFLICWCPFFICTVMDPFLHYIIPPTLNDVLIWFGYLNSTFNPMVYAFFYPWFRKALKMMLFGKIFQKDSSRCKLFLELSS
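Assay system: RD-HGA16 CHO cells with stable hTAAR1 and Gα16 / Reagent: EC80 β-phenethylamine stimulus / Doses: 3 µM, single point / Timing: dye loading 75 min at 37 °C, then 30 min room temperature / Measured by: Fluo-8 intracellular calcium dye fluorescence, real-time kinetic reads / Controls: vehicle wells and EC80 agonist wells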
OXTR potentiate: human OXTR potentiators, primary screen, fluorescence, CHO-OTR cells, Fluo-8 calcium. Oxytocin receptor (Homo sapiens), P30559. activation, % at 3 µM. Fluo-8 calcium fluorescence, potentiator mode; 0% = oxytocin EC15, 100% = EC100. 320,000 compounds, 0.061% hits;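 active means activation above that plate's cutoff, the mean activation of tested compounds plus 3 SD, cut at about 6.6% in these data, passing the limit was not always enough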;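 further: 100% uses oxytocin at 75 nM as the full agonist control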
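System: human OTR in CHO cells; Also added: sub-maximal oxytocin, roughly EC15; Timing: compound 6 min at room temperature before oxytocin, 100 s read; Technique: Fluo-8 intracellular calcium fluorescence, ex 470-495, em 515-575 nm; Controls: oxytocin EC15 low and EC100 high; Replication: singlicate.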
TAAR1 agonist: human TAAR1 agonists, primary screen, Fluo-8 calcium fluorescence, CHO RD-HGA16 cells; activation, % at 3 µM; vehicle wells 0%, saturating PEA agonist 100%; 360,000 compounds, 0.99% hits; Trace amine-associated receptor 1 (Homo sapiens), Q96RJ0;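 active means activation above the mean activation of all test compounds in the run plus 3 SD, cut at about 38% in these data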
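Repeats: no replicates (n 1) | Material: CHO-derived RD-HGA16 cells with stable Gα16 and human TAAR1 | Technique: Kinetic Fluo-8 calcium fluorescence | Schedule: 17-24 h seeding, 75 min 37 °C dye, 30 min RT | Evaluation: % activation from peak over basal fluorescence ratio, DMSO-to-PEA scaled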
V1R ag counter: agonists of human V1a receptor, primary screen, counter-screen for OXTR agonist project, fluorescence, CHO-V1R cells. Vasopressin V1a receptor (Homo sapiens), P37288. Fluo-8 calcium fluorescence, agonist mode; 0% DMSO, 100% 3 nM vasopressin. activation, % at 3 µM. 320,000 compounds, 0.25% hits. AID 2797, 2010;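 active means activation above the mean activation of all tested compounds plus 3 SD, per screening run, cut at about 20% in these data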;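 further: signal is peak over basal fluorescence ratio across a 100 second FLIPR read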
TAAR1 nonsel count: nonselective antagonists in TAAR1 counter-screen cells, counter-screen for hTAAR1 antagonist project, cell-based, fluorescence, calcium. 2,400 compounds, 77% hits. AID 651780, 2012. shares compounds with TAAR1 antag. inhibition, % at 3 µM. counterscreen cell line, antagonist mode; in the data active means inhibition above about 22%;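 further: CHO-Ga16 host cells stimulated with ATP at an EC80 level; 0% = agonist EC80 plus vehicle and 100% = vehicle without agonist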
TAAR1 ant conf: human TAAR1 antagonists, retest of hits, confirmation, cell-based, fluorescence | inhibition, % at 3 µM | TAAR1-expressing cells, fluorescence antagonist read-out | AID 651785, 2012 | 2,400 compounds, 40% hits | shares compounds with TAAR1 antag; in the data active means inhibition above about 49%;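 further: CHO-Ga16 host cells challenged with agonist PEA near its EC80; 0% = agonist at EC80 plus vehicle and 100% = vehicle with no agonist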
Ga16 nonsel ag: calcium activation in Ga16-expressing cells, counter-screen for TAAR1 antagonist project, cell-based, fluorescence; shares compounds with TAAR1 antag; agonist counterscreen; activation, % at 3 µM; 2,400 compounds, 18% hits; AID 651953, 2012; in the data active means activation above about 12%;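 further: 0% = vehicle wells and 100% = saturating stimulus response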
TAAR1 ag counter: TAAR1 activation by candidate antagonists – cell-based, fluorescence, counter-screen for TAAR1 antagonist project; activation, % at 3 µM; hTAAR1 cell line, agonist mode; 2,400 compounds, 2% hits; shares compounds with TAAR1 antag; in the data active means activation above about 37%;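 further: CHO cells stably expressing TAAR1 with calcium dye readout; 0% = DMSO vehicle and 100% = full agonist response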
* marks the source's active call; other numbers are inactive results; x = not tested or not shown.

SMILES	OXTR agonist	TAAR1 antag	OXTR potentiate	TAAR1 agonist	V1R ag counter	TAAR1 nonsel count	TAAR1 ant conf	Ga16 nonsel ag	TAAR1 ag counter
O=C(CN(c1ccccc1)S(=O)(=O)c1ccccc1)NCCSc1nc2ccccc2s1	-1.2	71.4*	-3.9	14.2	-0.1	36.2*	62.0*	8.4	6.3
CC(C)n1nnnc1C1c2ccccc2C(=O)N1CCc1ccccc1F (stereo unspecified)	x	-14.8	x	26.5	x	x	x	x	x
Cn1cncc1C#Cc1c(-c2ccc(S(C)(=O)=O)cc2)sc2ccccc12	8.9	60.8*	-9.1	10.9	4.2	32.5*	35.2	6.2	0.9
CCOc1ccc(S(=O)(=O)NCCC(=O)N2CC=C(c3ccccc3)CC2)cc1	9.6	17.5	-12.8	0.7	6.6	x	x	x	x
CCOC(CNc1c([N+](=O)[O-])c(=O)n(C)c(=O)n1C)OCC	0.5	-16.3	-4.8	1.9	1.8	x	x	x	x
COC(=O)CNC(c1ccccc1)c1cc(Cl)ccc1NC(=O)c1cccc(Cl)c1 (stereo unspecified)	-1.6	86.7*	-7.4	-1.3	2.0	10.9	33.8	1.9	6.0
CN1C(=O)CSc2ccc(NC(=O)Nc3ccccn3)cc21	-1.8	70.2*	-0.1	16.3	1.8	21.1	48.9*	7.9	7.5
COc1ccc(-c2csc(NC(=O)CN3C(=O)C4CCCCC4C3=O)n2)cc1OC (stereo unspecified)	3.1	51.7*	-13.1	16.7	4.7	24.4*	35.7	12.7*	16.0
CCn1cc(C(=O)O)c(=O)c2cc(F)c(N3CCN(C(=O)Nc4ccccc4)CC3)cc21	2.2	1.7	4.3	10.5	0.8	x	x	x	x
CC(C)(C)OC(=O)N1CCCC(C(=O)Nc2cccc(C(=O)NC3CC3)c2)C1 (stereo unspecified)	x	-5.2	x	3.1	x	x	x	x	x
O=C(O)c1ccc(NC(=O)C2C3CCC(O3)C2C(=O)O)cc1 (stereo unspecified)	1.1	-4.6	-4.5	4.8	0.1	x	x	x	x
O=C(C[n+]1cccc(C(=O)Nc2ccccc2)c1)c1ccccc1	x	0.8	x	0.1	x	x	x	x	x
COc1ccccc1CCn1cnc(-c2ccccc2)c1CC(C)C	x	55.9*	x	6.9	x	41.5*	49.1*	12.4*	26.0
Cc1cc(Cl)ccc1Oc1ccccc1C(=O)CC#N	4.6	-13.9	-15.5	-0.2	5.6	x	x	x	x
CCOC(=O)[C@H]1[C@H]2COc3ccc(Br)cc3[C@@H]2N2C(=O)c3c(C)cc(C)cc3NC(=O)[C@@]12C	0.6	6.9	1.7	-1.5	0.6	x	x	x	x
COc1ccc(CNC(=O)C(c2ccco2)N(Cc2cccs2)C(=O)Cc2cccs2)cc1 (stereo unspecified)	0.7	75.0*	-13.4	20.0	9.4	34.6*	62.7*	8.8	7.1
COc1ccccc1N(C)S(=O)(=O)c1ccc(C(=O)N(C)Cc2ccc(OC(F)F)cc2)cc1	x	84.6*	x	14.8	x	44.7*	74.0*	13.0*	10.6
COC(=O)c1cc(NC(=O)COC(=O)C2COc3ccccc3O2)cc(C(=O)OC)c1 (stereo unspecified)	0.3	72.1*	-7.5	9.4	0.2	26.4*	42.3	7.6	4.3
